# Experimental data from ChEMBL document CHEMBL4376874, “Discovery of Potent and Selective Epidermal Growth Factor Receptor (EGFR) Bifunctional Small-Molecule Degraders” (J Med Chem, 2020).
# Calls of active or inactive are those of the source. The rule behind the calls is not given here.
# Experiments:
# [1] = Toxicity in Swiss albino mouse assessed as clinical changes at 50 mg/kg, ip; assay type: organism-based; conditions: in vivo
# NCI-H3255 [2] = assay: Effect on AKT level in human H3255 cells up to 10 uM treated 8 hrs post serum starvation measured after 16 hrs by Western blot analysis; assay type: ADME, cell-based; conditions: nci-h3255, 16 h
# HCC827 [3] = assay: Up regulation of SEC61G expression in human HCC827 cells at 100 nM measured after 16 hrs by LC-MS analysis; assay type: functional, cell-based
# Outline: (§1)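 HCC-827 cells serum-starved 8 h, then treated at 100 nM for 16 h. Collected for label-free quantitative LC–MS proteomics; LFQ intensity compared between treated and control groups; three independent experiments.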
# HCC827 [4] = assay: Effect on AKT level in human HCC827 cells up to 10 uM treated 8 hrs post serum starvation measured after 16 hrs by Western blot analysis; assay type: ADME, cell-based; conditions: hcc827, 16 h
# [5] = target: T1, Epidermal growth factor receptor (Homo sapiens, UniProt P00533); assay: Induction of wild-type EGFR degradation in human H1299 cells at up to 10 uM treated 8 hrs post serum starvation measured after 16 hrs by Western blot analysis; assay type: cell-based
# HCC827 [6] = assay: Up regulation of HMGCS1 expression in human HCC827 cells at 100 nM measured after 16 hrs by LC-MS analysis; assay type: functional, cell-based; outline: as §1
# [7] = target: T1, Epidermal growth factor receptor; assay: Induction of wild-type EGFR degradation in human OVCAR8 cells at up to 10 uM treated 8 hrs post serum starvation measured after 16 hrs by Western blot analysis; assay type: cell-based
# HCC827 [8] = assay: Down regulation of NGDN expression in human HCC827 cells at 100 nM measured after 16 hrs by LC-MS analysis; assay type: functional, cell-based; outline: as §1
# HCC827 [9] = assay: Up regulation of BIN1 expression in human HCC827 cells at 100 nM measured after 16 hrs by LC-MS analysis; assay type: functional, cell-based; outline: as §1
# [10] = target: von Hippel-Lindau disease tumor suppressor/Epidermal growth factor receptor (Homo sapiens, UniProt P00533+P40337); assay: Protac activity at VHL/EGFR exon 19 deletion mutant in human HCC827 cells assessed as induction of EGFR degradation treated 8 hrs post serum starvation measured after 16 hrs by Western blot analysis
# [11] = target: Epidermal growth factor receptor (Homo sapiens, UniProt P00533, L858R); set-up: species or system Hofmanni bacterium
# [12] = target: T1, Epidermal growth factor receptor; assay: Binding affinity to human wild-type partial length EGFR (R669 to V1011 residues) expressed in bacterial expression system by kinomescan assay
# [13] = Cmax in Swiss albino mouse at 50 mg/kg, ip measured after 24 hrs; assay type: ADME, organism-based; set-up: dose 50 mg/kg, route intraperitoneal; conditions: in vivo
# NCI-H3255 [14] = assay: Antiproliferative activity against human H3255 cells measured after 3 days by CCK8 assay; assay type: functional, cell-based
# Outline: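 H3255 cells seeded 4000/well the night before, then exposed to serial dilutions for 3 days. Growth read by Cell Counting Kit-8; three independent experiments. IC50 from nonlinear regression (log inhibitor vs response, variable slope).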
# HCC827 [15] = assay: Down regulation of TXNIP expression in human HCC827 cells at 100 nM measured after 16 hrs by LC-MS analysis; assay type: functional, cell-based; outline: as §1
# HCC827 [16] = assay: Up regulation of RRM2 expression in human HCC827 cells at 100 nM measured after 16 hrs by LC-MS analysis; assay type: functional, cell-based; outline: as §1
# [17] = Cmax in Swiss albino mouse at 50 mg/kg, ip measured after 8 hrs; assay type: ADME, organism-based; set-up: dose 50 mg/kg, route intraperitoneal; conditions: in vivo
# HCC827 [18] = assay: Up regulation of DAD1 expression in human HCC827 cells at 100 nM measured after 16 hrs by LC-MS analysis; assay type: functional, cell-based; outline: as §1
# [19] = target: von Hippel-Lindau disease tumor suppressor/Epidermal growth factor receptor (Homo sapiens, UniProt P00533+P40337, L858R)
# [20] = tested on: von Hippel-Lindau disease tumor suppressor/Epidermal growth factor receptor (Homo sapiens), P00533+P40337 [UNDEFINED MUTATION]; assay: Protac activity at VHL/EGFR exon 19 deletion mutant in human HCC827 cells assessed as induction of EGFR degradation at up to 1 uM treated 8 hrs post serum starvation measured after 16 hrs by Western blot analysis; assay type: cell-based
# Outline: (§2)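 Cultured to 80% confluence in RPMI/1640 with 20% FBS at 37 °C and 5% CO2, then switched to serum-free medium for 8 h. Degraders were added over a concentration range up to 10 μM for 16 h, with gefitinib at 1 μM as reference. Lysates in Laemmli buffer were immunoblotted for EGFR, p-EGFR and p-AKT. DC50 came from band quantification by nonlinear regression (variable slope).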
# [21] = tested on: Protein cereblon/Epidermal growth factor receptor (Homo sapiens), P00533+Q96SW2 [UNDEFINED MUTATION]; assay: Protac activity at CRBN/EGFR exon 19 deletion mutant in human HCC827 cells assessed as induction of EGFR degradation at up to 1 uM treated 8 hrs post serum starvation measured after 16 hrs by Western blot analysis; assay type: cell-based
# [22] = tested on: von Hippel-Lindau disease tumor suppressor/Epidermal growth factor receptor (Homo sapiens), P00533+P40337 [L858R]; assay: Protac activity at VHL/EGFR L858R mutant in human H3255 cells assessed as induction of EGFR degradation up to 500 nM treated 8 hrs post serum starvation measured after 16 hrs by Western blot analysis; assay type: cell-based; outline: as §2
# [23] = tested on: von Hippel-Lindau disease tumor suppressor/Epidermal growth factor receptor (Homo sapiens), P00533+P40337 [L858R]; assay: Protac activity at VHL/EGFR L858R mutant in human H3255 cells assessed as induction of EGFR degradation at 1 to 10 uM treated 8 hrs post serum starvation measured after 16 hrs by Western blot analysis; assay type: cell-based; outline: as §2
# [24] = tested on: von Hippel-Lindau disease tumor suppressor/Epidermal growth factor receptor (Homo sapiens), P00533+P40337 [UNDEFINED MUTATION]; assay: Protac activity at VHL/EGFR exon 19 deletion mutant in human HCC827 cells assessed as reduction in AKT phosphorylation up to 10 uM treated 8 hrs post serum starvation measured after 16 hrs by Western blot analysis; assay type: cell-based
# [25] = tested on: von Hippel-Lindau disease tumor suppressor/Epidermal growth factor receptor (Homo sapiens), P00533+P40337 [L858R]; assay: Protac activity at VHL/EGFR L858R mutant in human H3255 cells assessed as reduction in AKT phosphorylation up to 10 uM treated 8 hrs post serum starvation measured after 16 hrs by Western blot analysis; assay type: cell-based
# [26] = tested on: von Hippel-Lindau disease tumor suppressor/Epidermal growth factor receptor (Homo sapiens), P00533+P40337 [UNDEFINED MUTATION]; assay: Protac activity at VHL/EGFR exon 19 deletion mutant in human HCC827 cells assessed as induction of EGFR degradation at 1 to 10 uM treated 8 hrs post serum starvation measured after 16 hrs by Western blot analysis; assay type: cell-based; outline: as §2
# [27] = tested on: von Hippel-Lindau disease tumor suppressor/Epidermal growth factor receptor (Homo sapiens), P00533+P40337 [UNDEFINED MUTATION]; assay: Protac activity at VHL/EGFR exon 19 deletion mutant in human HCC827 cells assessed as reduction in EGFR autophosphorylation up to 10 uM treated 8 hrs post serum starvation measured after 16 hrs by Western blot analysis; assay type: cell-based
# [28] = tested on: von Hippel-Lindau disease tumor suppressor/Epidermal growth factor receptor (Homo sapiens), P00533+P40337 [UNDEFINED MUTATION]; assay: Protac activity at VHL/EGFR exon 19 deletion mutant in human HCC827 cells assessed as induction of EGFR degradation up to 500 nM treated 8 hrs post serum starvation measured after 16 hrs by Western blot analysis; assay type: cell-based
# [29] = tested on: von Hippel-Lindau disease tumor suppressor/Epidermal growth factor receptor (Homo sapiens), P00533+P40337 [L858R]; assay: Protac activity at VHL/EGFR L858R mutant in human H3255 cells assessed as reduction in EGFR autophosphorylation up to 10 uM treated 8 hrs post serum starvation measured after 16 hrs by Western blot analysis; assay type: cell-based
# [30] = tested on: Epidermal growth factor receptor (Homo sapiens), P00533 [L858R]; assay: Induction of EGFR L858R degradation in human H3255 cells up to 100 nM treated 8 hrs post serum starvation measured after 16 hrs by Western blot analysis; assay type: cell-based
# [31] = tested on: Epidermal growth factor receptor (Homo sapiens), P00533 [UNDEFINED MUTATION]; assay: Induction of EGFR exon 19 deletion mutant degradation in human HCC827 cells up to 100 nM treated 8 hrs post serum starvation measured after 16 hrs by Western blot analysis; assay type: cell-based
# [32] = tested on: Epidermal growth factor receptor (Homo sapiens), P00533 [UNDEFINED MUTATION]; assay: Induction of EGFR exon 19 deletion mutant degradation in human HCC827 cells assessed as reduction in EGFR autophosphorylation up to 100 nM treated 8 hrs post serum starvation measured after 16 hrs by Western blot analysis; assay type: cell-based
# [33] = tested on: Epidermal growth factor receptor (Homo sapiens), P00533 [L858R]; assay: Induction of EGFR L858R degradation in human H3255 cells assessed as reduction in ATK phosphorylation up to 100 nM treated 8 hrs post serum starvation measured after 16 hrs by Western blot analysis; assay type: cell-based
# [34] = tested on: Epidermal growth factor receptor (Homo sapiens), P00533 [UNDEFINED MUTATION]; assay: Induction of EGFR exon 19 deletion mutant degradation in human HCC827 cells assessed as reduction in AKT phosphorylation up to 100 nM treated 8 hrs post serum starvation measured after 16 hrs by Western blot analysis; assay type: cell-based
# [35] = tested on: Epidermal growth factor receptor (Homo sapiens), P00533 [L858R]; assay: Induction of EGFR L858R degradation in human H3255 cells assessed as reduction in EGFR autophosphorylation up to 100 nM treated 8 hrs post serum starvation measured after 16 hrs by Western blot analysis; assay type: cell-based
smiles,measurement,setting,value
COc1cc2ncnc(Nc3ccc(F)c(Cl)c3)c2cc1OCCCN1CCN(C(=O)CCCCCCCCCC(=O)N[C@H](C(=O)N2C[C@H](O)C[C@H]2C(=O)NCc2ccc(-c3scnc3C)cc2)C(C)(C)C)CC1,Activity,[1],Non-Toxic
same,Activity,NCI-H3255 [2],Non-Toxic
same,Activity,HCC827 [3],Active
same,Activity,HCC827 [4],Non-Toxic
same,Activity,[5],Not Active
same,Activity,HCC827 [6],Active
same,Activity,[7],Not Active
same,Activity,HCC827 [8],Active
same,Activity,HCC827 [9],Active
same,DC50,[10],5 nM
same,Kd,[11],12 nM
same,Kd,[12],11 nM
same,Cmax,[13],1000 nM
same,Activity,NCI-H3255 [14],Active
same,Activity,HCC827 [15],Active
same,Activity,HCC827 [16],Active
same,Cmax,[17],5000 nM
same,Activity,HCC827 [18],Active
same,DC50,[19],3.3 nM
COc1cc2ncnc(Nc3ccc(F)c(Cl)c3)c2cc1OCCCN1CCN(C(=O)CCOCCOCCOCCC(=O)N[C@H](C(=O)N2C[C@H](O)C[C@H]2C(=O)NCc2ccc(-c3scnc3C)cc2)C(C)(C)C)CC1,Activity,[20],inactive
COc1cc2ncnc(Nc3ccc(F)c(Cl)c3)c2cc1OCCCN1CCN(CCC(=O)NCCCCCCNc2cccc3c2C(=O)N(C2CCC(=O)NC2=O)C3=O)CC1 (configuration not stated),Activity,[21],Active
COc1cc2ncnc(Nc3ccc(F)c(Cl)c3)c2cc1OCCCCCOCCOCCC(=O)N[C@H](C(=O)N1C[C@H](O)C[C@H]1C(=O)NCc1ccc(-c2scnc2C)cc1)C(C)(C)C,Activity,[22],Active
same,Activity,[23],inactive
same,Activity,[24],Active
same,Activity,[25],Active
same,Activity,[26],inactive
same,Activity,[27],Active
same,Activity,NCI-H3255 [14],Active
same,Activity,[28],Active
same,Activity,[29],Active
COc1cc2ncnc(Nc3ccc(F)c(Cl)c3)c2cc1OCCCN1CCN(CCC(=O)NCCOCCOCCOCCOCCOCCNc2cccc3c2C(=O)N(C2CCC(=O)NC2=O)C3=O)CC1 (configuration not stated),Activity,[21],Active
COc1cc2ncnc(Nc3ccc(F)c(Cl)c3)c2cc1OCCCN1CCOCC1,Activity,NCI-H3255 [14],Active
COc1cc2ncnc(Nc3ccc(F)c(Cl)c3)c2cc1OCCCN1CCN(CCC(=O)NCCCCCCCCOc2cccc3c2C(=O)N(C2CCC(=O)N(C)C2=O)C3=O)CC1 (configuration not stated),Activity,[30],inactive
same,Activity,[31],inactive
same,Activity,[32],Active
same,Activity,[33],Active
same,Kd,[11],4.3 nM
same,Kd,[12],3 nM
same,Activity,[34],Active
same,Activity,NCI-H3255 [14],Active
same,Activity,[35],Active
COc1cc2ncnc(Nc3ccc(F)c(Cl)c3)c2cc1OCCCN1CCN(C(=O)CCOCCOCCOCCOCCOCCC(=O)N[C@H](C(=O)N2C[C@H](O)C[C@H]2C(=O)NCc2ccc(-c3scnc3C)cc2)C(C)(C)C)CC1,Activity,[20],inactive
COc1cc2ncnc(Nc3ccc(F)c(Cl)c3)c2cc1OCCCN1CCN(CCC(=O)NCCOCCNc2cccc3c2C(=O)N(C2CCC(=O)NC2=O)C3=O)CC1 (configuration not stated),Activity,[21],Active
COc1cc2ncnc(Nc3ccc(F)c(Cl)c3)c2cc1OCCCN1CCN(C(=O)CCOCCC(=O)N[C@H](C(=O)N2C[C@H](O)C[C@H]2C(=O)NCc2ccc(-c3scnc3C)cc2)C(C)(C)C)CC1,Activity,[20],inactive
COc1cc2ncnc(Nc3ccc(F)c(Cl)c3)c2cc1OCCCN1CCN(C(=O)CCCCCCCCCC(=O)N[C@H](C(=O)N2C[C@@H](O)C[C@@H]2C(=O)NCc2ccc(-c3scnc3C)cc2)C(C)(C)C)CC1,Kd,[11],9 nM
same,Kd,[12],8.6 nM
same,Activity,NCI-H3255 [14],Active
